Compounds with a hit are over-represented: about 1.8% of the library has one in this group of screens.
MIN6 prolif: MIN6 beta-cell proliferation induction; MIN6 cells proliferation, ATPlite luminescence, 48 h; cells starved in 0.2% serum; 100% = growth in 10% serum; proliferation, % at 10 µM; 330,000 tested, 0.29% active; AID 2380;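 active = compounds whose signal lies at least 3.5 SD above the mean of all wells on their plate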;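 also: 0% = DMSO-treated cells in low-serum medium and 100% = 10% serum control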
FLuc stim CS: affects firefly luciferase, flagging false hits in luciferase stimulation screens; 200,000 tested, under 10 active; activation factor at 10 µM; ATPlite luciferase biochemical, luminescence, 10 min; 0 = ATP-free wells, 1 = DMSO control; P08659;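 active = luciferase activation factor, scaled between plate controls, of at least 2 with compound at 10 µM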
Target sequence (P08659 whole entry, looked up): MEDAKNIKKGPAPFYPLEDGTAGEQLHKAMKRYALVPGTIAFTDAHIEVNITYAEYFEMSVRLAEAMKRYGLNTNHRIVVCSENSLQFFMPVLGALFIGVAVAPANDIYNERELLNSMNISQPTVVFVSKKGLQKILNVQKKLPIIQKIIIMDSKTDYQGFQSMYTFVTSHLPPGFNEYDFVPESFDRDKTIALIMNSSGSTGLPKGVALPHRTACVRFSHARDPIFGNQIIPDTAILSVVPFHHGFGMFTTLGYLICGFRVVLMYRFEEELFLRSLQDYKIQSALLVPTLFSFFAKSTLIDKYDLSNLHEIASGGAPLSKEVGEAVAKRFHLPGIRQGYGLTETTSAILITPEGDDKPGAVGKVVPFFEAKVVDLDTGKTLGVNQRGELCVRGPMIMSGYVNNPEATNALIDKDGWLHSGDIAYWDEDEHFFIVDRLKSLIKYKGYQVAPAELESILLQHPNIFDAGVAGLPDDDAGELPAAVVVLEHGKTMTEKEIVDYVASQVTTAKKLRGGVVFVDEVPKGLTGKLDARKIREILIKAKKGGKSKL
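assay system = Luciferase/luciferin detection reagent, cell-free biochemical luciferase assay | also added = ATP substrate | times = 10 min post-reagent at room temperature | measured by = luminescence from luciferase reaction | measure = luciferase activation, seen as luminescence increase over controls | benchmarks = low control with PBS replacing ATP, high control enzyme plus ATP without compound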
TRAIL sens C8: sensitizes caspase-8 expressing cells to TRAIL; NB7+C8 cells + TRAIL, ATPlite viability luminescence; inhibition (viability loss, TRAIL sensitization), % at 10 µM; 360,000 tested, 1% active;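 active = compounds causing at least 50% loss of cell viability in the single-dose screen, relative to plate controls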
iPSC survival up: increases survival of single human iPS cells | hiPSC single-cell survival, ATPlite luminescence; 100% = ROCK inhibitor wells, 0% = DMSO | survival enhancement, % at 20 µM | 360,000 tested, 0.044% active | AID 602274; in the data active = survival enhancement above about 18%;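 also: cells exposed to compounds for 16 hours before the ATP read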
FLuc inh counter: inhibits firefly luciferase, flagging false hits in luciferase inhibition screens; P08659; ATPLite firefly luciferase biochemical luminescence, 10 min; inhibition, % at 10 µM; 200,000 tested, 1.5% active;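 active = inhibition above about 50% when tested at 10 µM, limit read from the data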
PPC-1+TRAIL kill: PPC-1 cancer cell killing with TRAIL present. 220,000 tested, 0.41% active. PPC-1 cells + TRAIL, ATPLite viability luminescence. AID 1443. cell killing (% activity), % at 4 µM or 5 µM;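 active = cell killing above 50% in the first pass at 4 µM, then a duplicate retest at 5 µM averaging 50% or more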;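 also: plate controls were cells with TRAIL plus DMSO for no effect and medium-only wells lacking cells for full effect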
Starred values were filed as active, the others as inactive; · = no result given.

SMILES | MIN6 prolif | FLuc stim CS | TRAIL sens C8 | iPSC survival up | FLuc inh counter | PPC-1+TRAIL kill
C#CCOCCOCCOCCNc1nc(N2CCN(C(=O)CCCCCCCCCCNC(=O)[C@H]([C@@H](C)CC)n3cc(CCCCCN)nn3)CC2)nc(N2CCN(C(=O)CCCCCCCCCCNC(=O)[C@H]([C@@H](C)CC)n3cc(CCCCN=C(N)N)nn3)CC2)n1 | -8 | · | 51* | 2 | · | ·
CCc1nnc(NC(=O)c2nc(S(=O)(=O)Cc3cccc(C)c3)ncc2Cl)s1 | -8 | · | 98* | 0 | · | ·
CCC1CN(C(=O)N2CCC(C(=O)NCc3ccc(OC)cc3OC)CC2)c2ccccc2O1 (centres undefined) | 0 | · | -10 | 0 | · | ·
CC(C)c1ccc(-n2cnn(-c3ncccc3[N+](=O)[O-])c2=O)cc1 | -3 | 0.5 | 23 | -3 | 54* | 26
O=C(CN1CCCC1)Nc1c(Cl)cccc1Cl | -5 | · | -4 | 0 | · | ·
Cc1ccc2c(c1)N=C(c1ccccc1)CC(C(Cl)Cl)=N2 | -4 | · | 58* | -1 | · | 39
COc1ccc(S(=O)(=O)NC(=O)C2(C)CCN2C(=O)CCC2CCCC2)cc1OC (centres undefined) | · | · | -10 | 2 | · | ·
Nc1ccc(-c2cnc(-c3ccc(N)cc3)nc2)cc1 | -5 | 0.3 | 73* | -3 | 74* | -10
C/C(=N\Nc1nncc2ccccc12)c1ccc(C(C)(C)C)cc1 | -4 | · | 13 | 0 | · | ·
O=C(/C=C/Nc1ccccc1F)c1ccc(Br)cc1 | · | 0.2 | 68* | -2 | 80* | 40
Nc1ccc(Nc2nc(-c3ccncc3)cs2)cc1 | -3 | 0.4 | 25 | -1 | 59* | 11
Nc1cccc(-c2cn3cc(C(F)(F)F)cc(Cl)c3n2)c1 | -4 | 0.3 | 34 | -2 | 68* | 33
CCOc1ccc(S(=O)(=O)N2CCC(C(=O)NCc3ccco3)CC2)cc1C | -2 | · | 4 | 0 | · | ·
CCc1ccc(-c2nc(CCl)cs2)cc1 | 0 | 0.4 | 15 | -1 | 65* | -7
O=C(NCCSc1ccc(Br)cc1)c1ccc2nc[nH]c2c1 | -3 | · | -15 | -1 | · | ·
COc1ccc(-c2cc3nc(CCl)[nH]c(=O)c3s2)cc1 | -4 | · | 91* | -1 | · | ·
Cn1cnnc1SCc1ccc(C(=O)N/N=C/c2cccs2)cc1 | -4 | 0.4 | 28 | -1 | 65* | 23
CC1CCCCC1NC(=O)/C=C/c1nc2ccccc2s1 (centres undefined) | -4 | 0.8 | 6 | -1 | 20 | 14
CCN(CC)c1ccc(NC(=O)Nc2ccccc2)cc1 | -5 | · | 59* | -1 | · | ·
CN1CCN(C2=C(NS(=O)(=O)c3ccccc3)C(=O)c3ccccc3C2=O)CC1 | -7 | · | 51* | 0 | · | ·
O=C(NCc1ccccc1)c1c(Cl)nc(Cl)c(Cl)c1Cl | -6 | · | 94* | 1 | · | ·
OCC1OC(n2cnc3c(SCc4ccccc4)ncnc32)C(O)C1O (centres undefined) | · | · | 55* | 1 | · | ·
O=C(Nc1c2c(nn1-c1ccc(Cl)cc1)CS(=O)(=O)C2)c1ccccc1 | -1 | · | -4 | 0 | · | ·
CC1CCCN(S(=O)(=O)c2ccc(C(=O)Nc3nnc(-c4ccco4)o3)cc2)C1 (centres undefined) | -6 | · | -2 | 0 | · | ·
COc1ccc(C2=NC(c3ccccc3)CO2)cc1 (centres undefined) | 3 | 0.7 | · | · | 27 | 23
SMILES | MIN6 prolif | FLuc stim CS | TRAIL sens C8 | iPSC survival up | FLuc inh counter | PPC-1+TRAIL kill
CCOC(=O)c1sc(/N=C/c2ccc(O)cc2O)cc1C | -1 | 0.1 | 11 | 0 | 86* | 22
COCc1nnc(NC(=O)c2cccs2)s1 | -2 | 1 | 25 | 1 | -1 | 29
O=[N+]([O-])c1ccc(/C=N/NC2=NS(=O)(=O)c3ccccc32)cc1 | 0 | 0.6 | -2 | 0 | 37 | 14
CCOC(=O)c1c(NC(=O)C2CCN(S(=O)(=O)c3cccs3)CC2)sc(C)c1C | 1 | 1.1 | -18 | 0 | -7 | -4
CCC(O)(CC)C(=O)NN(C(=O)CCl)c1ccccc1 | -2 | 1.1 | 19 | -2 | -5 | -6
O=C(C#Cc1ccccc1)c1ccccc1 | · | · | 93* | -5 | · | ·
CC(C)Oc1ccc(S(=O)(=O)N2CCOCC2)cc1NC(=O)C1COc2ccccc2O1 (centres undefined) | 2 | · | 17 | 0 | · | ·
NNc1nc2sc3c(c2c(=O)n1Cc1ccccc1)CCC3 | -3 | · | -2 | 1 | · | -6
CC(=O)Nc1ccc(C(=O)Nc2ccc3c(c2)OCO3)cc1 | -2 | 1 | 0 | 2 | -2 | 11
Cc1cccc(NC(=O)c2cnc3sccn3c2=O)c1C | 1 | 0.8 | 20 | -3 | 20 | 33
CCc1ccc(Nc2nnc(SCC(=O)c3c(N)n(C4CC4)c(=O)[nH]c3=O)s2)cc1 | -1 | · | 61* | -3 | · | ·
CS(=O)(=O)c1nc(-c2ccccc2)cc(C(F)(F)F)n1 | -5 | 1.1 | 59* | -2 | -6 | -2
Cc1cc2c(cc1C)NC(=O)CC(c1ccccc1)=N2 | · | · | 21 | 0 | · | ·
Cc1nn(CC(=O)N2CCCCCC2)c(=O)c2cc3occc3n12 | -1 | · | -4 | 0 | · | ·
O=C1c2cccc(NCCCNCCO)c2C(=O)c2cccc(NCCCNCCO)c21 | · | · | 57* | -3 | · | ·
Cc1ccccc1Nc1cc2ccccc2c(=O)[nH]1 | -2 | 1 | 88* | 6 | -1 | 21
Cc1nnsc1C(=O)Nc1ccc(Cl)cc1 | 0 | 1 | 6 | 2 | 0 | 24
Brc1ccc(-c2ccc(/C=N/Nc3nncc(-c4ccccc4)n3)o2)cc1 | -2 | 1 | 20 | -1 | -3 | 5
O=[N+]([O-])c1ccc(O)c(/C=N/NC2=NS(=O)(=O)c3ccccc32)c1 | 3 | 0.3 | 3 | 4 | 69* | 22
COc1ccc2c(c1)c(CCNNC(=O)C(C)(C)C)c(C)n2C(=O)c1ccc(Cl)cc1 | -8 | · | 12 | 2 | · | ·
CN=c1scc(-c2ccccc2F)n1/N=C/c1ccc(O)c(O)c1O | · | 0 | 84* | -1 | 98* | 47
O=C(Nc1nc2ccc(Cl)cc2s1)c1cccc(N2C(=O)CCC2=O)c1 | -5 | · | 38 | 0 | · | ·
COc1ccc(/C=C/C(=O)Nc2cccc(C(C)=O)c2)cc1 | -3 | 0.3 | 42 | -2 | 70* | 48
NC(=O)CC[C@H](NC(=O)c1ccc(Cl)cc1)C(=O)NNC(=O)COc1cccc(Br)c1 | -2 | · | -12 | 2 | · | ·
O=C(NCCCn1cccn1)c1cc(COc2ccccc2)on1 | · | · | -10 | -3 | · | ·
CCC(Cc1ccccc1)NS(=O)(=O)c1csc(C(N)=O)c1 (centres undefined) | -1 | · | -30 | 0 | · | ·
COc1cc(NC(=O)C2(C)CCCN2C(=O)C(C)C)cc(OC)c1OC (centres undefined) | · | · | 13 | 2 | · | ·

Screening results deposited in PubChem by Sanford-Burnham Center for Chemical Genomics.
